Active and inactive are the calls of the source.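 The calls were made as follows, unless noted: active = GFP response above 150% of the DMSO level; inconclusive = fewer than 70 events counted for a yeast strain; inactive = the rest.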
Key:
[1] = RPL19A-GFP modulators, yeast TOR pathway, confirmation, cell-based, S. cerevisiae, flow cytometry, cherry picks, mother/daughter gates (AID 2270;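 active = GFP response below 50% of the DMSO control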); settings: S. cerevisiae RPL19A-GFP strain, 3 h, at 10 µM, stronger effect = lower value, 100 = same GFP as DMSO wells
[2] = LAP4-GFP expression modulators in yeast, confirmation, cell-based, cherry picks, flow cytometry, mother/daughter gates (AID 2271;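 active = GFP response above 150% of the DMSO control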;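 also: ratio of sample to DMSO plate mean so 100% equals DMSO level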); settings: S. cerevisiae LAP4-GFP strain, 3 h, at 10 µM, stronger effect = higher value, 100 means same as DMSO control
Summary of the method: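 Material: Alexa 633-stained baker's yeast GFP-fusion strain; Compound dosing: single test-compound dose, 10 µM final; Incubation: 30 °C, 3 h compound incubation, rotating; Detection: HT flow cytometry, GFP fluorescence channel; Control set: positive rapamycin (400 ng/mL), negative DMSO.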

[3] = modulators of MEP2-GFP levels in yeast, confirmation, S. cerevisiae, flow cytometry GFP, cherry picks (AID 2272;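 active = GFP response above 150% of the DMSO control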;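 also: ratio of well signal to plate DMSO mean so 100% equals DMSO level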); settings: S. cerevisiae MEP2-GFP strain, 3 h, at 10 µM, stronger effect = higher value
[4] = AGP1-GFP expression modulators, hit retest, confirmation, cell-based, flow cytometry, S. cerevisiae, cherry picks (AID 2273);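 also: median GFP channel fluorescence over the whole cell population gate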; settings: S. cerevisiae AGP1-GFP strain, 3 h, at 10 µM
[5] = modulators of CIT2-GFP expression in yeast, confirmation, S. cerevisiae, GFP fusion, cherry picks, mother/daughter gates (AID 2274); settings: S. cerevisiae CIT2-GFP strain, flow cytometry, 3 h, at 10 µM, stronger effect = higher value
[6] = measured here: daughter cell gate
[7] = measured here: mother cell gate
[8] = measured here: daughter cell gate response
[9] = measured here: mother cell gate response

| SMILES | GFP response vs DMSO [1] | GFP response vs DMSO [1, 6] | GFP response vs DMSO [1, 7] | GFP response relative to DMSO [2] | GFP response relative to DMSO [2, 8] | GFP response relative to DMSO [2, 9] | GFP response vs DMSO [3] | GFP response, % of DMSO [4] | GFP response, % of DMSO [5] | GFP response, % of DMSO [5, 6] | GFP response, % of DMSO [5, 7] |
| --- | --- | --- | --- | --- | --- | --- | --- | --- | --- | --- | --- |
| Cc1ccccc1NC(=O)c1ccccc1O | 94% (inactive) | 92.9% | 94% | 106% (inactive) | 101% | 108% | 101% (inactive) | 93.8% (inactive) | 100% (inactive) | 97.4% | 98.1% |
| O=C1c2cccc3cccc(c23)C(=O)N1c1ccncc1 | 96.4% (inactive) | 97% | 98.8% | 84.9% (inactive) | 85% | 84.7% | 97.5% (inactive) | 103% (inactive) | 105% (inactive) | 106% | 106% |
| CCC(C)(C)n1nnnc1C(c1ccc(O)c(OC)c1)N1CCc2ccccc2C1 (stereo not given) | 100% (inactive) | 99.6% | 97.6% | 117% (inactive) | 99.3% | 117% | 99.5% (inactive) | 117% (inactive) | 108% (inactive) | 108% | 105% |
| CCOC(=O)c1cc(S(=O)(=O)N2CCN(C(=O)OCC)CC2)cn1C | 101% (inactive) | 99% | 101% | 105% (inactive) | 100% | 107% | 107% (inactive) | 95.7% (inactive) | 100% (inactive) | 99.7% | 102% |
| O=C(Nc1cccnc1)c1ccc(-c2ccc(Cl)cc2)o1 | 97.2% (inactive) | 93.9% | 97.7% | 101% (inactive) | 100% | 103% | 97.8% (inactive) | 94.1% (inactive) | 100% (inactive) | 98.1% | 99.8% |
| CCc1ccc2c(c1)C1(NN=C(c3ccccc3)S1)C(=O)N2 (stereo not given) | 101% (inactive) | 99.1% | 97.7% | 133% (inactive) | 125% | 140% | 114% (inactive) | 102% (inactive) | 94.4% (inactive) | 99.2% | 89.5% |
| CC(=O)c1ccc(N2CCN(S(=O)(=O)c3ccc4c(c3)CC(C)N4C(C)=O)CC2)cc1 (stereo not given) | 95.8% (inactive) | 93.9% | 91.9% | 98.9% (inactive) | 97.5% | 98.4% | 103% (inactive) | 98.8% (inactive) | 104% (inactive) | 99.3% | 103% |
| CS(=O)(=O)N1N=C(c2ccco2)CC1c1ccc(Br)cc1 (stereo not given) | 98.4% (inactive) | 98.1% | 99.2% | 103% (inactive) | 104% | 103% | 100% (inactive) | 96.8% (inactive) | 103% (inactive) | 103% | 101% |
| Cc1cccc(Sc2ccc([N+](=O)[O-])cn2)c1 | 98.6% (inactive) | 98.9% | 98% | 92.4% (inactive) | 92% | 92% | 105% (inactive) | 104% (inactive) | 103% (inactive) | 103% | 104% |
| C=CCNC(=S)N/N=C(\C)c1cccc(OC)c1 | 100% (inactive) | 102% | 101% | 98.8% (inactive) | 99.3% | 97.5% | 99.5% (inactive) | 95.2% (inactive) | 96.4% (inactive) | 96.4% | 93.3% |
| CC(=O)c1sc2nc(C)c3c(c2c1N)CCCC3 | 89.4% (inactive) | 88.5% | 89.3% | 111% (inactive) | 104% | 115% | 101% (inactive) | 98.2% (inactive) | 91.7% (inactive) | 88.7% | 92.6% |
| Cc1ccc(C(=O)c2nocc2C(=O)c2cccs2)cc1 | 98.7% (inactive) | 93.6% | 99.8% | 123% (inactive) | 111% | 128% | 95.4% (inactive) | 89.9% (inactive) | 80.6% (inactive) | 79.7% | 80.5% |
| CCCN1C(=O)c2cccc3c(N4CCCCC4)ccc(c23)C1=O | 98.7% (inactive) | 99.8% | 98.2% | 98.9% (inactive) | 101% | 99.5% | 103% (inactive) | 104% (inactive) | 103% (inactive) | 105% | 103% |
| CCN(CC)c1ccc(/C=C/c2cccc[n+]2C)c(OC)c1 | 103% (inactive) | 103% | 105% | 113% (inactive) | 113% | 116% | 137% (inactive) | 104% (inactive) | 112% (inactive) | 113% | 111% |
| Clc1ccc(-n2cccc2)cn1 | 101% (inactive) | 99.2% | 102% | 93.8% (inactive) | 95.6% | 95.2% | 100% (inactive) | 96.3% (inactive) | 99.1% (inactive) | 98.1% | 101% |

Reference: PubChem BioAssay
